Measurements gathered from unrelated publications.
Lines come from different studies, so protocols differ. Converted amounts (≈) assume the structure as drawn.

Structure (SMILES) | organism | test | test system | setting | quantity | value
O=[N+]([O-])c1cc2cc3ccc4oc([N+](=O)[O-])cc4c3cc2o1 | Mycolicibacterium smegmatis | microbial growth, resazurin | MC^2155 |  | MIC90 | 4 µg/mL (≈ 13.4 µM)
CC(C)[C@H](N)C(=O)OCCCCCn1cnc2nc(NCc3ccc(Cl)c(Cl)c3)[nH]c(=O)c21 | Lacticaseibacillus casei | microbial growth, agar dilution |  | 48 h | MIC | > 32 µg/mL
CCCCCOc1ccc(-c2cc(-c3ccc(C(=O)N[C@H]4C[C@@H](O)[C@@H](O)NC(=O)[C@@H]5[C@@H](O)[C@@H](C)CN5C(=O)[C@H]([C@H](O)CC(N)=O)NC(=O)[C@H]([C@H](O)[C@@H](O)c5ccc(O)c(OS(=O)(=O)O)c5)NC(=O)[C@@H]5C[C@@H](O)CN5C(=O)[C@H]([C@@H](C)O)NC4=O)cc3)no2)cc1 | Candida tropicalis | biofilm formation |  | 16 µg/mL | inhibition | 28%
O=C1C2CC3CC(C2)CC1C3 | Mycolicibacterium smegmatis | microbial growth |  | 48 h | IC50 | > 500000 nM
Cn1cnc2nc(NCc3ccc(Cl)c(Cl)c3)[nH]c(=O)c21 | Lacticaseibacillus casei | microbial growth, agar dilution |  | 48 h | MIC | 32 µg/mL (≈ 98.7 µM)
COc1ccc2c(ccc3oc([N+](=O)[O-])c(C)c32)c1 | Mycolicibacterium smegmatis | microbial growth, resazurin | MC^2155 |  | MIC90 | > 32 µg/mL
CC(C)=CCC/C(C)=C/CNCCNC1C2CC3CC(C2)CC1C3 (centres unmarked) | Mycolicibacterium smegmatis | microbial growth |  | 48 h | IC50 | 2400 nM
Cc1c2ccncc2c(C)c2c1[nH]c1ccccc12 | Mycolicibacterium smegmatis | microbial killing, resazurin |  |  | MBC | 87.1 µM (≈ 21.5 µg/mL)
